# Compound activity: PubChem BioAssay, several laboratories
# MPTP inh – inhibitors of mitochondrial permeability transition pore; isolated mouse mitochondria, Ca2+ swelling absorbance, 30 min; inhibition, % at 10 µM; 1.4% of 360,000 active; AID 602449;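 active = inhibition of 50% or more, scaled per plate between neutral and stimulator controls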;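 note: 0% = DMSO wells given calcium and 100% = 1 mM EGTA wells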
# TAAR1 ag – agonists of human TAAR1 | activation, % at 3 µM | Q96RJ0 | 0.99% of 360,000 active | CHO RD-HGA16 TAAR1, Fluo-8 calcium fluorescence; vehicle wells 0%, saturating PEA agonist 100%;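 active = activation above the mean activation of all test compounds in the run plus 3 SD, cut at about 38% in these data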
# Target sequence (Q96RJ0 whole entry, looked up): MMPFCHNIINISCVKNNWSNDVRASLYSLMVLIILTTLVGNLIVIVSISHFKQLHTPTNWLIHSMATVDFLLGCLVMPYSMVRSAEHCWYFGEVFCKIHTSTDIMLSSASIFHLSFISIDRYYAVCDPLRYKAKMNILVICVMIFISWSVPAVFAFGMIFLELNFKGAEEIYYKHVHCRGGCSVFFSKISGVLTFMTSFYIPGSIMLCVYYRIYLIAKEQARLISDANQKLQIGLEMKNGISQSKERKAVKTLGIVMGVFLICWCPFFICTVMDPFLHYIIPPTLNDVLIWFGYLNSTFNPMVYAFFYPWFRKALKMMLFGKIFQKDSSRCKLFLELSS
#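 Test system: RD-HGA16 (CHO) cells co-expressing Gα16 and hTAAR1 / Benchmarks: DMSO vehicle as 0%, PEA at EC100 as 100% / Repeats: no replicates (n 1) / Measure: % activation from peak over basal fluorescence ratio, DMSO-to-PEA scaled / Timing: 17-24 h plating, Fluo-8 75 min 37 °C, 30 min RT / Technique: kinetic Fluo-8 calcium fluorescence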
# TAAR1 antag – antagonists of human TAAR1; CHO RD-HGA16 TAAR1, Fluo-8 calcium fluorescence, antagonist; AID 624466; inhibition, % at 3 µM; 1.5% of 360,000 active; Q96RJ0;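 active = inhibition above a per-plate cutoff, the mean inhibition of test compounds on that plate plus 3 SD, cut at about 49% in these data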;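 note: 0% = DMSO plus EC80 beta-PEA response and 100% = DMSO alone without agonist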
#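 Test system: RD-HGA16 CHO cells with stable hTAAR1 and Gα16 / Probe or stimulus: EC80 β-phenethylamine stimulus / Times: seeding 17-24 h prior, 75-min 37 °C, 30-min RT dye loading / Detection: Fluo-8 calcium-sensitive fluorescence / Read-out basis: % inhibition scaled between DMSO and EC80 PEA controls / Repeats: singlicate, one well per test compound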
# DAGLB inhibitor – blocks human DAGLB lipase activity | HEK293T DAGLB membrane lysate, EnzChek fluorogenic substrate | inhibition, % at 5.17 µM | 0.059% of 340,000 active; in the data active = inhibition above about 34%;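 note: 0% = enzyme with vehicle and 100% = wells lacking enzyme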
# GPR7 antag – human neuropeptides B/W receptor 1 antagonism; P48145; GPR7-expressing cells, fluorescence antagonist assay; inhibition, % at 4.4 µM; 1.1% of 290,000 active; in the data active = inhibition above about 16%, passing the limit was not always enough;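 note: cells stimulated with the agonist NPW; 0% = agonist with vehicle and 100% = vehicle without agonist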
# Target sequence (P48145 whole entry, looked up): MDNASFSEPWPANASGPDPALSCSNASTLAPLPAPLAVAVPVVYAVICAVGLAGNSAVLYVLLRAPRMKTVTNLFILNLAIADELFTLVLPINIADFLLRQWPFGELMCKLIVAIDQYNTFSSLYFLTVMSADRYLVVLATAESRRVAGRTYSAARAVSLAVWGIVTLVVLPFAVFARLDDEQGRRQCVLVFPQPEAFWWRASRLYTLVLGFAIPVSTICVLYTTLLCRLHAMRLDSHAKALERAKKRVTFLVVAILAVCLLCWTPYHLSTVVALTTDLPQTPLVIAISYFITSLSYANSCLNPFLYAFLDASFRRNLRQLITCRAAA
# MPTP counter – membrane potential counter-screen of mitochondrial pore inhibitors. shares compounds with MPTP inh. isolated mitochondria, Rhodamine 123 fluorescence. inhibition, % at 10 µM. 78% of 5,000 active. AID 624504; in the data active = inhibition above about 22%;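 note: 0% = DMSO vehicle and 100% = positive control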
# MPTP swell DR – MPTP inhibition, dose response swelling confirmation; isolated mitochondria swelling, absorbance; shares compounds with MPTP inh; 58% of 780 active; IC50, µM; AID 651561; in the data active = IC50 below about 20 µM
# MPTP counter DR – MPTP inhibitor counter-screen activity, dose response. shares compounds with MPTP inh. isolated mitochondria counterscreen, fluorescence read-out. IC50, µM. 49% of 780 active. AID 651564; in the data active = IC50 below about 80 µM
# Starred values were filed as active, the others as inactive; i = inactive; nt = no result shown. Shown are actives, neighbours in structure and some others; about 4% of the full set was active somewhere.
SMILES,MPTP inh,TAAR1 ag,TAAR1 antag,DAGLB inhibitor,GPR7 antag,MPTP counter,others
COc1ncc(-c2ccc(N3C(c4ccc([N+](=O)[O-])cc4)=Cc4ccccc4C3CC(C)=O)cc2)cn1 (centres undefined),0,0,-22,nt,nt,nt,
COc1cccc(CNS(=O)(=O)c2ccccc2Br)c1,nt,33,-20,nt,nt,nt,
CCN(CC)S(=O)(=O)c1ccc2nc(NC(=O)c3ccco3)sc2c1,1,7,10,1,-8,nt,
C/C(=N\NC(=O)COc1ccccc1-c1ccccc1)c1ccccn1,-1,5,12,-4,8,nt,
CCc1nc2ccc(C(=O)NCCNC(C)=O)cn2c1N(CC)CCOC,-3,0,-4,nt,nt,nt,
O=C(N[C@H](C(=O)N1CCC[C@H]1C(=O)NC1CCCC1)c1ccccc1)C1CC1,nt,1,-4,nt,nt,nt,
COC(=O)C1=C(C)N(Cc2ccccc2C(F)(F)F)C(=NCc2ccc(OC)cc2)NC1c1cccc(F)c1 (centres undefined),nt,14,5,nt,nt,nt,
CN1CC2=Cc3ccccc3OC23Oc2ccccc2C=C3C1,65*,16,-3,-2,7,-6,MPTP swell DR=i;MPTP counter DR=>80
FC(F)(F)c1cccc(NC(=S)NCC2COc3ccccc3O2)c1 (centres undefined),81*,14,-20,-5,-10,81*,
COc1ccc(NS(=O)(=O)c2ccc(N/N=C(\C)c3ccncc3)c([N+](=O)[O-])c2)cc1,68*,3,2,9,-8,20*,
CC(C)(C)c1ccc(CSc2nc(N)cc(=O)[nH]2)cc1,67*,nt,nt,0,-25,76*,
Cc1ccc(S(=O)(=O)N(C)C)cc1NC(=S)NC(C)CCCC(C)C (centres undefined),96*,3,7,5,14,92*,
Brc1ccccc1OCCCCn1cnc2ccccc21,85*,10,11,-8,6,90*,
S=C(SCc1cc(Cl)cc2c1OCOC2)N1CCSCC1,nt,5,-20,nt,nt,nt,
CCOC(=O)c1ccc(NC(=S)NC2CCCC2)cc1,95*,10,-7,-5,-3,96*,
CC(C)(C)C1CCC(OCC(O)CN2CCN(c3ccccc3)CC2)CC1 (centres undefined),85*,22,3,-14,-2,-4,MPTP swell DR=>100;MPTP counter DR=>80
COC(=O)c1ccc(NC(=O)Nc2ccccc2F)cc1,54*,32,-2,-3,9,84*,
Cc1c(CN2CCN(c3ncc(Cc4ccccc4)cn3)CC2)c(=O)n(-c2ccccc2)n1C,nt,7,0,nt,nt,nt,
C=CCN1C=C(C(=O)OCC)C(=O)CC1,nt,0,-8,nt,nt,nt,
O=C(NCc1ccncc1)Nc1cccc([N+](=O)[O-])c1,91*,13,11,-2,-7,73*,
CCc1ccccc1NC(=O)Nc1cc(F)ccc1F,58*,16,14,-1,-11,88*,
Cc1cc(C(=O)Nn2c(C3CCCCC3)nc3ccccc3c2=O)ccc1[N+](=O)[O-],53*,7,7,0,-9,77*,
CCOc1ccc(-c2c(C(=O)N/N=C/c3ccc(C)s3)nnn2-c2nonc2N)cc1,-2,nt,nt,1,-21,nt,
C/C(=N\NS(=O)(=O)c1ccccc1)c1cc(Cl)cc(Cl)c1O,62*,1,-39,6,1,75*,
O=C(CSc1ncccn1)NCCC1=CCCCC1,-1,0,-27,-1,nt,nt,
SMILES,MPTP inh,TAAR1 ag,TAAR1 antag,DAGLB inhibitor,GPR7 antag,MPTP counter,others
O=C(NNC(=S)Nc1ccc(Br)cc1)c1ccc(N2CCOCC2)c([N+](=O)[O-])c1,30,3,2,16,-6,nt,
O=C(Nc1cc(Cl)cc(Cl)c1)c1cccc(OC(F)F)c1,96*,9,30,-4,-3,96*,
CCCCN(CCCC)Cc1cc(=O)oc2ccc3ccccc3c12,2,0,-24,nt,nt,nt,
O=[N+]([O-])c1ccccc1N/N=C\c1ccccc1Cl,1,13,-5,2,-6,nt,
COc1ccc(N2C(=O)c3ccccc3NC(=O)C2C(=O)Nc2ccc(N3CCOCC3)cc2)cc1 (centres undefined),5,0,1,nt,nt,nt,
Cc1cccc2[nH]c3c(N4CC=C(c5ccc(F)cc5)CC4)ncnc3c12,66*,7,16,nt,-12,62*,
Cc1ccc(NC(=O)Nc2ccc3c(c2)OCO3)c(OC(F)F)c1,-1,2,-7,-5,5,nt,
N#Cc1nc(COc2ccccc2)oc1N1CCCCC1,-1,0,-24,-6,0,nt,
COc1ccc(-c2cc(NC(C)=O)c3ncc(-c4cccc(C(F)(F)F)c4)n3c2)c(OC)c1,1,-1,35,nt,nt,nt,
Fc1ccc(-n2cc(CNCCc3ccccn3)c(-c3ccccc3Cl)n2)cc1,72*,33,-13,-4,15,1,MPTP swell DR=9.8*;MPTP counter DR=48*
O=C(Nc1nc2cc3c(cc2s1)OCCO3)c1cccc(N2C(=O)CCC2=O)c1,0,9,38,-1,-17,nt,
COc1ccc(Cc2nnc(SCC(=O)Nc3ccccc3)[nH]c2=O)cc1,1,3,-1,4,nt,nt,
CN(C)CCN(C(=O)C1CCN(S(=O)(=O)c2cccs2)CC1)c1nc2ccccc2s1,2,3,-23,1,nt,nt,
Cc1[nH]n(-c2ccccc2)c(=O)c1C(c1cccc([N+](=O)[O-])c1O)c1c(C)[nH]n(-c2ccccc2)c1=O,103*,8,9,17,8,65*,
CC(=O)NC(=S)Nc1sc2c(c1C#N)CCCCC2,84*,4,31,-7,-21,77*,
Cc1ccc(C(=O)N2CCN(c3ncnc4c(C)csc34)CC2)cc1,34,3,3,-6,-2,nt,
Cc1nn(-c2ccccc2)c(Cl)c1/C=N/NC(=O)CCNc1n[nH]c(=O)[nH]c1=O,nt,nt,nt,nt,-10,nt,
CC1CCC(NC(=O)COc2ccc(C(=O)c3ccccc3)cc2)CC1 (centres undefined),70*,6,30,-5,-5,65*,
COc1ccc2[nH]c(=O)c(CN(CCO)S(=O)(=O)c3ccc(C)cc3)cc2c1,1,0,-3,0,-3,nt,
O=C(O)c1ccc(NS(=O)(=O)Cc2ccc(Cl)c(Cl)c2)cc1,0,2,6,-1,nt,nt,
CC(Cc1cccs1)NC(=S)Nc1ccc(F)cc1 (centres undefined),50*,8,8,-4,-8,73*,
COc1cccc(C(=O)C(=O)N2CCN(C(=O)OCc3ccccc3)CC2)c1,-1,1,-18,nt,nt,nt,
CCOc1ccc(Nc2c3ccccc3nc3ccccc23)cc1,96*,3,-3,10,11,85*,
